These results are taken from ChEMBL document CHEMBL4834402, “Discovery of TAK-981, a First-in-Class Inhibitor of SUMO-Activating Enzyme for the Treatment of Cancer” (J Med Chem, 2021).

Structures are written as SMILES. Activity calls are given as the source filed them. No cut-off for these calls is given here.

One data set deals with OCI-Ly10. Nature of the data set: Antitumor activity against human OCI-Ly10 cells xenografted in CB17 SCID mouse assessed as tumor growth inhibition at 50 mg/kg, iv administered thrice per week for 21 days and measured twice weekly. In kind it is functional, organism-based. The note with it: time 21.0 day. A digest of the protocol: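 Female CB17 SCID mice carrying OCI-Ly10 tumors (~200 mm3) were randomized, n = 8/group, with treatment from Day 1. Schedules were QD x21 (Days 1–21) or QD x3/week (three consecutive dosing days, four off). Tumor volume was measured twice weekly.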
(Xenograft models place foreign cells or tissue in a host animal.)

A short description of data set [1]: Apparent permeability across basolateral to apical side in human Caco2 cells. The note with it: Caco-2. The class given is ADME, cell-based. In general terms: Caco-2 monolayers are a common model of the intestinal barrier.
In data set [2] the target is T1, SUMO-activating enzyme (Homo sapiens) (UniProt Q9UBE0+Q9UBT2). Nature of the data set: Inhibition of SAE in human HCT116 cells xenografted in NCr nude mouse assessed as improvement in SUMO-inhibitor adduct durability at 50 mg/kg, iv and measured up to 16 hrs by mass spectrometry. In kind it is organism-based. Particulars: HCT-116. A digest of the protocol: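 Single IV dose at t = 0 to female Ncr nude mice bearing HCT-116 tumors, n = 3 per time point. Tumors harvested 2, 4, 8 and 16 h post-injection. Read-out is the adduct/SAE ratio: quantity of SUMO-compound adduct over quantity of total SAE enzyme, both measured by mass spectrometry. Values are averaged per time point.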

The target of data set [3] is T1, SUMO-activating enzyme (Homo sapiens). Nature of the data set: Inhibition of SAE in human OCI-Ly10 cells xenografted in CB17 SCID mouse assessed as improvement in SUMO-inhibitor adduct durability at 25 mg/kg, iv and measured up to 48 hrs by mass spectrometry. In kind it is organism-based. The note with it: time hrs <=48.
For data set [4] the target is unchanged. The data set is described as follows: Inhibition of SAE in human OCI-Ly10 cells xenografted in NCr nude mouse assessed as reduction in SUMO2/3 protein conjugates at 25 mg/kg, iv and measured up to 24 hrs by immunohistochemistry analysis. The note with it: HCT-116, time hrs <=24. The class given is organism-based.
The nature of data set [5]: Oral bioavailability in rat blood at 10 mg/kg. In kind it is ADME, organism-based.
For another data set, the system named is HCT-116. Nature of the data set: Cytotoxicity against human HCT116 cells assessed as reduction in cell viability after 72 hrs by CellTiter-Glo luminescent assay. The class given is functional, cell-based. The note with it: HCT-116, 72 h. (Cellular ATP, detected with luciferase, serves as a proxy for viable cell number.)

For the compound `Cc1sc(C(=O)c2cncnc2N[C@@H]2C[C@H](COS(N)(=O)=O)[C@@H](O)C2)cc1[C@@H]1NCCc2ccc(Cl)cc21`, in the data set on OCI-Ly10, the outcome was Active. Further, the Papp B→A in data set [1] came out at 46 ×10⁻⁶ cm/s. Further, the inhibition entry in data set [2], in data set [3] and in data set [4] was “Active” in each case. The compound further came in with a bioavailability in data set [5] of 10%. In addition, the EC50 in the data set with HCT-116 worked out at 63 nM.

What is called Papp B→A is how fast a substance crosses the layer from the basolateral side. For orientation: bioavailability means the share of a dose that reaches the circulation, judged against a reference dose that is usually intravenous. The low end stands for little systemic uptake, the high end for much systemic uptake. By EC50 is commonly meant the concentration at which the effect is half-maximal.
